≈ marks a conversion by molar mass, not a printed value.
These compounds were tested on Candida albicans (assay: Antimicrobial activity against Candida albicans ATCC 18804 after 48 hrs). Conditions: ATCC 18804, 48 h.
Assay type: functional
In short: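 Broth microdilution MIC per NCCLS M27-A in RPMI 1640. Yeasts were pre-grown on Sabouraud medium, 24 h for C. albicans and 48 h for C. neoformans. Compound solution was added to wells, then incubated 37 °C for 48 h. Ketoconazol was the positive control and DMSO 1 and 2% in RPMI the negative controls. Triplicate runs. MIC was the lowest concentration giving an optically clear well, judged visually against the drug-free growth control.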

Which MIC does the source give for `CC(=O)N1CCN(c2ccc(OCC3COC(Cn4ccnc4)(c4ccc(Cl)cc4Cl)O3)cc2)CC1` (configuration not stated) [KETOCONAZOLE] here?
The MIC was 0.24 µM (≈ 0.128 µg/mL).

These compounds were tested on HEK293 (assay: Cytotoxicity against HEK293 cells after 24 hrs by MTT assay). Conditions: not given.
Assay type: cell-based, Homo sapiens

With DIBUTYLDICHLOROSTANNANE as the compound, how does the IC50 read?
The IC50 was 30 nM.

How did the IC50 turn out when TRIBUTYLCHLOROSTANNANE was run?
The IC50 was 40 nM.

DICHLORODIMETHYLSTANNANE was tested. Which IC50 did it give?
The IC50 was 10 nM.

Which IC50 does the source give for DICHLORODIPHENYLSTANNANE here?
The IC50 was 50 nM.

For CHLOROTRIMETHYLSTANNANE, which IC50 is on record?
Its IC50 is 8 nM.

With CHLOROTRIPHENYLSTANNANE as the compound, how does the IC50 read?
The IC50 was 10 nM.

Source: ChEMBL document CHEMBL1154810, “Synthesis, characterization and biocidal activity of new organotin complexes of 2-(3-oxocyclohex-1-enyl)benzoic acid” (Eur J Med Chem, 2010)
